Experimental data: ChEMBL document CHEMBL5532752, “Integrating a quinone substructure into histone deacetylase inhibitors to cope with Alzheimer's disease and cancer” (RSC Med Chem, 2024)
Calls of active or inactive are those of the source. The rule behind the calls is not given here.

Key:
[1] = molecular target: T1, Protein deacetylase HDAC6 (Homo sapiens, UniProt Q9UBN7); assay: Inhibition of human recombinant HDAC6 using aminoluciferin-conjugated histone 4 derived acetylated lysine peptide as substrate incubated for 30 mins by bio-luminogenic assay
T1 sequence (Q9UBN7 whole entry): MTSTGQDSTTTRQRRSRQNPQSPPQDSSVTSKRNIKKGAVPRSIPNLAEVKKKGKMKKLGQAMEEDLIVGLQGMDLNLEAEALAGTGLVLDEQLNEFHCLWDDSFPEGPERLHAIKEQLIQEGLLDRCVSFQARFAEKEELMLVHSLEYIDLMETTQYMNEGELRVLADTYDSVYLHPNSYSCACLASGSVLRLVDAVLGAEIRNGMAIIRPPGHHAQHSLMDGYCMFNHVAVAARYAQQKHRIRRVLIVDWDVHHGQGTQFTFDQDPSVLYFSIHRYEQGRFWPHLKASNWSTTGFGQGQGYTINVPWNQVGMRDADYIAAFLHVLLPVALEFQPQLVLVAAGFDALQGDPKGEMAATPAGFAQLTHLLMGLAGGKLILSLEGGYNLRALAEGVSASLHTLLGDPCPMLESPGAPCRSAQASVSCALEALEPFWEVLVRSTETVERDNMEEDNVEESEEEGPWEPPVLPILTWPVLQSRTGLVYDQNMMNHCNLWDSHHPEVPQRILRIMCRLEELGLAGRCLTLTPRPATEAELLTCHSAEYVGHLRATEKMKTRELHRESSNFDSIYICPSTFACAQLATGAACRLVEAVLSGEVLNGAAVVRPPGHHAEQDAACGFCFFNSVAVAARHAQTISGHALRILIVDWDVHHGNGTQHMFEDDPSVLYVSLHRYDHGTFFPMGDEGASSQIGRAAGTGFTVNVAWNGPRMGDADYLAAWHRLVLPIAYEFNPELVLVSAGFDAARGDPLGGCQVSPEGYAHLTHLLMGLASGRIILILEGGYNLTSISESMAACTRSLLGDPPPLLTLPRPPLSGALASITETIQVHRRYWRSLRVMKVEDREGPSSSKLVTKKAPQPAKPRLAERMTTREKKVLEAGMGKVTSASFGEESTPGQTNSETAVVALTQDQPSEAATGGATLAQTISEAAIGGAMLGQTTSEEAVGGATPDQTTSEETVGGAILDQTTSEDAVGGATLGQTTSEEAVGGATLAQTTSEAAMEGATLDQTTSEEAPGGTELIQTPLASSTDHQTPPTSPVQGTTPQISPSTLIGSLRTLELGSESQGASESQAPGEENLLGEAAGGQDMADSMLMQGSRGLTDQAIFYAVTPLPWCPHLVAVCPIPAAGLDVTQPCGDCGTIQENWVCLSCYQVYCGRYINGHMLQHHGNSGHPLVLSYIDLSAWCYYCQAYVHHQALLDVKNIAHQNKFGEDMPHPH

SH-SY5Y [2] = assay: Cytotoxicity against human SH-SY5Y cells assessed as reduction in cell viability incubated for 48 hrs by MUH reagent based spectrophotometric analysis; assay type: functional
SH-SY5Y [3] = assay: Antioxidant activity in human SH-SY5Y cells assessed as protection against […]-induced oxidative stress at 2 uM pretreated for 24 hrs followed by incubation with […] for 30 mins by DCFH-DA staining based fluorescence analysis; assay type: functional, cell-based; conditions: time 24.5 hrs
Summary of the method: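 SH-SY5Y seeded 1 × 10⁴ cells/well, adhered 24 h, exposed to 2 μM compound or vehicle for 24 h, then loaded with 10 μM DCFDA in DMEM for 30 min; stress induced afterwards with 100 μM TBH in PBS for 30 min. Fluorescence read at ex 485/em 535 nm, normalized to Lowry protein; n = 5, triplicate.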

SH-SY5Y [4] = assay: Cytotoxicity against human SH-SY5Y cells assessed as reduction in cell viability incubated for 72 hrs by MUH reagent based spectrophotometric analysis; assay type: functional
Summary of the method: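 SH-SY5Y in DMEM/10% FBS seeded 0.75 × 10⁴ cells/well, after 24 h treated with 0.1–100 μM for 24, 48 or 72 h. Washed, incubated with MUH 0.01 mg/mL in PBS 30 min at 37 °C in the dark; fluorescence ex 330/em 450 nm, normalized to untreated cells. IC50 by nonlinear regression, log(inhibitor) vs normalized response.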

SH-SY5Y [5] = assay: Induction of oxidative stress in human SH-SY5Y cells assessed as increase in ROS production at 2 uM incubated for 24 hrs by DCFH-DA staining based fluorescence analysis; assay type: functional, cell-based
Summary of the method: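 SH-SY5Y plated 1 × 10⁴ cells/well, allowed 24 h to adhere, then given 2 μM compound or vehicle for 24 h. Cells PBS-washed and loaded with 10 μM DCFDA in DMEM for 30 min, washed again; fluorescence at ex 485/em 535 nm normalized to protein content (Lowry). n = 5; mean ± SD, triplicate.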

Histone deacetylase 2 = Histone deacetylase 2 (Homo sapiens, UniProt Q92769); assay: Inhibition of human recombinant HDAC2 using aminoluciferin-conjugated histone 4 derived acetylated lysine peptide as substrate incubated for 30 mins by bio-luminogenic assay
Sequence of Histone deacetylase 2 (Q92769 whole entry): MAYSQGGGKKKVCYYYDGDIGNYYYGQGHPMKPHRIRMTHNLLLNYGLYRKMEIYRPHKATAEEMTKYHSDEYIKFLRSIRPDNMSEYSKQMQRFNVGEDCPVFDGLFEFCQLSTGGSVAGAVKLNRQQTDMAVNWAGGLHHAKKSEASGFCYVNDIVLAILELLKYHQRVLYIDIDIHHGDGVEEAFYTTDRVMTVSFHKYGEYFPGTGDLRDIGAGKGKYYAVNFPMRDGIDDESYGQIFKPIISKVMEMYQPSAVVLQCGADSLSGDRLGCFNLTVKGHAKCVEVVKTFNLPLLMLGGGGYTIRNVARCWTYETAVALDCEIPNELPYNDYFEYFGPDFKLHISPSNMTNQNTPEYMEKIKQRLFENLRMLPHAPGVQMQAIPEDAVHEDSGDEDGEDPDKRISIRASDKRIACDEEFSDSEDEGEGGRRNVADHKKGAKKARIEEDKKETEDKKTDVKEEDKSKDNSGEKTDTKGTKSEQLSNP

SH-SY5Y [6] = assay: Induction of apoptosis in human SH-SY5Y cells assessed as increase in caspase-3 activity at 1 uM incubated for 72 hrs by colorimetric assay relative to control; assay type: functional
Summary of the method: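 Cells treated 72 h, collected, PBS-rinsed, lysed on ice 10 min; protein quantified by Bradford. Lysates incubated 2 h at 37 °C with 2× reaction buffer containing 10 mM dithiothreitol and DEVD-pNA caspase-3 substrate. Free pNA read by absorbance at 405 nm; activity expressed as fold over untreated cells. At least 3 independent experiments.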

SH-SY5Y [7] = assay: Cytotoxicity against human SH-SY5Y cells assessed as reduction in cell viability incubated for 24 hrs by MUH reagent based spectrophotometric analysis; assay type: functional
SH-SY5Y [8] = assay: Induction of cell cycle arrest in human SH-SY5Y cells assessed as proportion of cells at sub-G1 phase at 10 uM incubated for 72 hrs by propidium iodide staining based flow cytometry (reference value: 5.56%)
[9] = Cytotoxicity against human HepG2 cells assessed as reduction in cell viability incubated for 24 hrs by MTT assay; assay type: toxicity, cell-based
Summary of the method: (§1)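 HepG2 in MEM with 10% FBS, plated 1.5 × 10⁴ cells/well; after 24 h exposed to 0.010–100 μM compound or vehicle for 24 h. MTT (0.2 mg/mL in PBS) for 2 h at 37 °C, formazan dissolved in DMSO, absorbance at 570 nm. Viability relative to vehicle controls, mean ± SD, n = 4.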

Neurosphere = assay: Toxicity against C57BL/6N mouse neurosphere at 25 to 50 uM measured after 7 days by bright filed microscopy; assay type: tissue-based; conditions: in vitro, 168 h
Summary of the method: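 Neurospheres from sub-ventricular zone of 8-month-old male C57BL/6N mice, dissociated with Accutase, plated as single cells 5 × 10³/well in suspension in EGF/FGF2/N2/B27 medium with 2.5–50 μM compound or DMSO for 7 days. Daily brightfield live imaging; sphere count and total area per image, aggregates >400 μm² only.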

HepG2 = assay: Cytotoxicity against human HepG2 cells assessed as cell viability upto 10 uM incubated for 24 hrs by MTT assay; assay type: toxicity, cell-based; conditions: hepg2, 24 h; summary of the method: as §1

| Structure (SMILES) | IC50 [1] [µM] | IC50 (SH-SY5Y [2]) [µM] | Activity (SH-SY5Y [3]) | IC50 (SH-SY5Y [4]) [µM] | Activity (SH-SY5Y [5]) | IC50 (Histone deacetylase 2) [µM] | fold change (FC) (SH-SY5Y [6]) | IC50 (SH-SY5Y [7]) [µM] | Activity (SH-SY5Y [8]) [%] | IC50 at 24 h [9] [µM] | Activity (Neurosphere) | Activity (HepG2) |
| --- | --- | --- | --- | --- | --- | --- | --- | --- | --- | --- | --- | --- |
| CC1=C(NCc2ccc(C(=O)Nc3ccccc3N)cc2)C(=O)c2ccccc2C1=O | 3.76 | 0.78 | inactive | 0.62 | Active | 2.1 | 1.2 | 1.56 | 42.32 |  |  |  |
| CC1=C(NCCCCNC(=O)CS)C(=O)c2ccccc2C1=O | 30 | > 100 | inactive | > 100 | inactive | 25.2 |  | > 100 |  | 25.5 | Toxic | Non-Toxic |
